Assay results reported in ChEMBL document CHEMBL1124553, “Brain-specific chemical delivery systems for beta-lactam antibiotics. In vitro and in vivo studies of some dihydropyridine and dihydroisoquinoline derivatives of benzylpenicillin in rats” (J Med Chem, 1989).

Experiments:
[1] = Half-life for disappearance of compound from dog whole blood; assay type: ADME, organism-based, Canis lupus familiaris
How it was run: (§1)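 Freshly collected whole blood, or 10% w/v brain homogenate in pH 7.4 phosphate buffer (ionic strength 0.15), was prewarmed to 37 °C. Compound was spiked from an 8 mM DMSO stock to 40 µM final. Timed samples were quenched in 8% DMSO/acetonitrile, centrifuged, filtered and analyzed by reversed-phase C8 HPLC with UV detection. K came from linear regression of log peak height versus time, with t1/2 derived from it. Values are mean ± SE of three determinations in different animal samples.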

[2] = Half-life for disappearance of compound from rat 10% brain homogenate; assay type: ADME; how it was run: as §1
[3] = Half-life for disappearance of compound from rat whole blood; assay type: ADME, organism-based; how it was run: as §1
[4] = species: Canis familiaris; experiment: Pseudo first-order rate constant (K) for disappearance of compound from dog whole blood; assay type: ADME, organism-based, Canis lupus familiaris; how it was run: as §1
[5] = species: Rattus norvegicus; experiment: Pseudo first-order rate constant (K) for disappearance of compound from rat 10% brain homogenate; assay type: ADME
How it was run: (§2)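 Freshly collected whole blood (rat trunk blood; rabbit) or 10% w/v brain homogenate made in pH 7.4 phosphate buffer (μ = 0.15), prewarmed to 37 °C. Compound added from 8 mM DMSO stock to a final 40 μM. Timed 0.3 mL samples were quenched in 8% DMSO/acetonitrile, centrifuged, filtered and analysed by reversed-phase C8 HPLC-UV. K came from linear regression of log peak height versus time; n=3 animal samples.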

[6] = Pseudo first-order rate constant (K) for disappearance of compound from rat whole blood; assay type: ADME, tissue-based; how it was run: as §2
[7] = tested on: Rattus norvegicus; experiment: Concentration of compound in rat blood after intravenous injection of 20 mg/kg benzyl-penicillin after 1 min; assay type: functional, organism-based; set-up: dose 20 mg/kg
How it was run: (§3)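 Male Sprague-Dawley rats (200-250 g), conscious, received 60 µmol/kg (equimolar to 20 mg/kg benzylpenicillin) by tail-vein injection. Benzylpenicillin K was given in water/ethanol/propylene glycol, and the delivery systems in ethanol:propylene glycol 7:3, at 20 mg/mL. Rats were decapitated at set times (4-6 per point), with trunk blood heparinized and brain, kidney, liver and lung frozen. Benzylpenicillin was measured by disk microbioassay (Bacillus subtilis ATCC 6633) after >5-volume sterile-water dilution or homogenization, against matrix calibration curves; assay limit 0.05 µg/mL.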

[8] = tested on: Rattus norvegicus; experiment: Concentration of compound in rat blood after intravenous injection of 20 mg/kg benzyl-penicillin after 10 min; assay type: functional, organism-based; set-up: dose 20 mg/kg; how it was run: as §3
[9] = tested on: Rattus norvegicus; experiment: Concentration of compound in rat blood after intravenous injection of 20 mg/kg benzyl-penicillin after 20 min; assay type: functional, organism-based; set-up: dose 20 mg/kg; how it was run: as §3
[10] = tested on: Rattus norvegicus; experiment: Concentration of compound in rat blood after intravenous injection of 20 mg/kg benzyl-penicillin after 3 min; assay type: functional, organism-based; set-up: dose 20 mg/kg; how it was run: as §3
[11] = tested on: Rattus norvegicus; experiment: Concentration of compound in rat blood after intravenous injection of 20 mg/kg benzyl-penicillin after 5 min; assay type: functional, organism-based; set-up: dose 20 mg/kg; how it was run: as §3
[12] = tested on: Rattus norvegicus; experiment: Concentration of compound in rat brain after intravenous injection of 20 mg/kg benzyl-penicillin after 1 min; assay type: functional, organism-based; set-up: dose 20 mg/kg; how it was run: as §3
[13] = tested on: Rattus norvegicus; experiment: Concentration of compound in rat brain after intravenous injection of 20 mg/kg benzyl-penicillin after 3 min; assay type: functional, organism-based; set-up: dose 20 mg/kg; how it was run: as §3
[14] = Half-life for disappearance of compound from human whole blood; assay type: ADME, organism-based; how it was run: as §1
[15] = Half-life for disappearance of compound from rabbit 10% brain homogenate; assay type: ADME, Oryctolagus cuniculus; how it was run: as §1
[16] = Half-life for disappearance of compound from rabbit whole blood; assay type: ADME, organism-based, Oryctolagus cuniculus; how it was run: as §1
[17] = species: Homo sapiens; experiment: Pseudo first-order rate constant (K) for disappearance of compound from human whole blood; assay type: ADME, organism-based; how it was run: as §1
[18] = species: Oryctolagus cuniculus; experiment: Pseudo first-order rate constant (K) for disappearance of compound from rabbit 10% brain homogenate; assay type: ADME; how it was run: as §2
[19] = species: Oryctolagus cuniculus; experiment: Pseudo first-order rate constant (K) for disappearance of compound from rabbit whole blood; assay type: ADME, organism-based; how it was run: as §2
[20] = tested on: Rattus norvegicus; experiment: Concentration of compound in rat brain after intravenous injection of 20 mg/kg benzyl-penicillin after 60 min;Below detection limit.; assay type: functional, organism-based; set-up: dose 20 mg/kg; how it was run: as §3
[21] = tested on: Rattus norvegicus; experiment: Concentration of compound in rat blood after intravenous injection of 20 mg/kg benzyl-penicillin after 40 min; assay type: functional, organism-based; set-up: dose 20 mg/kg; how it was run: as §3
[22] = tested on: Rattus norvegicus; experiment: Concentration of compound in rat blood after intravenous injection of 20 mg/kg benzyl-penicillin after 60 min; assay type: functional, organism-based; set-up: dose 20 mg/kg; how it was run: as §3
[23] = tested on: Rattus norvegicus; experiment: Concentration of compound in rat brain after intravenous injection of 20 mg/kg benzyl-penicillin after 10 min; assay type: functional, organism-based; set-up: dose 20 mg/kg; how it was run: as §3
[24] = tested on: Rattus norvegicus; experiment: Concentration of compound in rat brain after intravenous injection of 20 mg/kg benzyl-penicillin after 20 min;Below detection limit.; assay type: functional, organism-based; set-up: dose 20 mg/kg; how it was run: as §3
[25] = tested on: Rattus norvegicus; experiment: Concentration of compound in rat brain after intravenous injection of 20 mg/kg benzyl-penicillin after 40 min;Below detection limit.; assay type: functional, organism-based; set-up: dose 20 mg/kg; how it was run: as §3
[26] = tested on: Rattus norvegicus; experiment: Concentration of compound in rat brain after intravenous injection of 20 mg/kg benzyl-penicillin after 5 min; assay type: functional, organism-based; set-up: dose 20 mg/kg; how it was run: as §3

half-life [1] | half-life [2] | half-life [3] | K [4] | K [5] | K [6] | half-life [14] | half-life [15] | half-life [16] | K [17] | K [18] | K [19] | Structure (SMILES) | Concentration [7] | Concentration [8] | Concentration [9] | Concentration [10] | Concentration [11] | Concentration [12] | Concentration [13] | other results
11.4 min | 28.3 min | 0.6 min | 0.062 min⁻¹ | 0.025 min⁻¹ | 1.083 min⁻¹ |  |  |  |  |  |  | CN1C=c2ccccc2=C(C(=O)NCCOC(=O)C2N3C(=O)C(NC(=O)Cc4ccccc4)C3SC2(C)C)C1 (centres undefined) | 6.6 µg/mL | 1.2 µg/mL | 0.2 µg/mL | 3 µg/mL | 2.5 µg/mL | 0.2 µg/mL | 0.2 µg/mL | 
5.7 min | 5.7 min | 0.3 min | 0.123 min⁻¹ | 0.125 min⁻¹ | 2.712 min⁻¹ | 19.4 min | 4.6 min | 1.3 min | 0.037 min⁻¹ | 0.152 min⁻¹ | 0.553 min⁻¹ | CN1C=CCC(C(=O)NCCOC(=O)C2N3C(=O)C(NC(=O)Cc4ccccc4)C3SC2(C)C)=C1 (centres undefined) | 5 µg/mL | 4.9 µg/mL | 0.8 µg/mL | 7.3 µg/mL | 3.8 µg/mL | 0.2 µg/mL | 0.3 µg/mL | Concentration [20]: Below limit of detection; Concentration [21]: 0.3 µg/mL; Concentration [22]: 0.2 µg/mL; Concentration [23]: 0.1 µg/mL; Concentration [24]: Below limit of detection; Concentration [25]: Below limit of detection; Concentration [26]: 0.2 µg/mL
3.6 min | 0.6 min |  | 0.213 min⁻¹ | 1.357 min⁻¹ |  | 15.9 min | 4.3 min | 0.8 min | 0.045 min⁻¹ | 0.166 min⁻¹ | 0.949 min⁻¹ | CN1C=CCC(C(=O)OCOC(=O)C2N3C(=O)C(NC(=O)Cc4ccccc4)C3SC2(C)C)=C1 (centres undefined) |  |  |  |  |  |  |  | 
